Assay results from ChEMBL document CHEMBL1156054, “Allosteric functional switch of neurokinin A-mediated signaling at the neurokinin NK2 receptor: structural exploration” (J Med Chem, 2009).
Activity calls are given as the source filed them. The rule behind the calls is not given here.

Experiments:
[1] = biological target: T1, Substance-K receptor (Rattus norvegicus) (UniProt P16610); assay: Allosteric modulation of rat NK2 receptor expressed in HEK293 cells assessed as formation of active receptor calcium-triggering conformation at 10 uM in presence of 20nM NKA-Bo by FRET assay; assay type: functional, cell-based
T1 sequence (whole entry): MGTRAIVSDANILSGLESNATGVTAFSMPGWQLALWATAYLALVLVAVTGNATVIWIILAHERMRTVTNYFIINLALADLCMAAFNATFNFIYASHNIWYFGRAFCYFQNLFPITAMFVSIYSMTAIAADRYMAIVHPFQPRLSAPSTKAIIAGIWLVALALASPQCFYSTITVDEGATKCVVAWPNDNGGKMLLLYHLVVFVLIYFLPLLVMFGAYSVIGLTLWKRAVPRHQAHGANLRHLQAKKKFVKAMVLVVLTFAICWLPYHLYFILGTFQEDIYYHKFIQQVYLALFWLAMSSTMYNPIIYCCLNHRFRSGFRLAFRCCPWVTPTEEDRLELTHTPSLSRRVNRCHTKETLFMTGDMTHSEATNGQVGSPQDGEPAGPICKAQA
In short: (§1)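 HEK293 cells stably expressing EGFP-fused rat NK2 receptor (hygromycin B 500 μg/mL selection) are suspended in Hepes-BSA buffer, pH 7.4, with protease inhibitors. EGFP emission is read at 510 nm with 470 nm excitation. 20 nM NKA-Bo is added at 50 s, compound (10 μM) at 450 s for 150 s, then excess unlabeled NKA at 600 s.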

[2] = biological target: T1, Substance-K receptor (Rattus norvegicus); assay: Inhibition of NKA-Bo binding to rat NK2 receptor expressed in HEK293 cells at 10 uM by FRET assay relative to neurokinin A; assay type: cell-based; in short: as §1
[3] = biological target: T1, Substance-K receptor (Rattus norvegicus); assay: Allosteric modulation of rat NK2 receptor expressed in HEK293 cells assessed as enhancement of neurokinin A-induced intracellular calcium level at 20 uM by spectrofluorimetry; assay type: functional, cell-based
[4] = biological target: T1, Substance-K receptor (Rattus norvegicus); assay: Allosteric modulation of rat NK2 receptor expressed in HEK293 cells assessed as reduction of neurokinin A-induced cAMP production at 10 uM by radioimmunoassay; assay type: functional, cell-based; design: scale not given: the % may be the effect or the level left
In short: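 HEK293 cells expressing NK2 receptor are seeded at 50000 on collagen-coated wells and cultured 3 days (~80% confluency). They are stimulated with increasing NKA concentrations with or without 10 μM compound. The reaction is stopped with ice-cold 0.2 M HCl and cAMP is measured by radioimmunoassay. Values are mean ± SD of six determinations; the change in maximal response amplitude is reported.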

[5] = biological target: T1, Substance-K receptor (Rattus norvegicus); assay: Allosteric modulation of rat NK2 receptor expressed in HEK293 cells assessed as formation of active receptor calcium-triggering conformation at 50 uM in presence of 20nM NKA-Bo by FRET assay; assay type: functional, cell-based
[6] = biological target: T1, Substance-K receptor (Rattus norvegicus); assay: Allosteric modulation of rat NK2 receptor expressed in HEK293 cells assessed as formation of active receptor cAMP-producing conformation at 10 uM in presence of 20nM NKA-Bo by FRET assay; assay type: functional, cell-based; in short: as §1
[7] = biological target: T1, Substance-K receptor (Rattus norvegicus); assay: Allosteric modulation of rat NK2 receptor expressed in HEK293 cells assessed as formation of active receptor cAMP-producing conformation at 50 uM in presence of 20nM NKA-Bo by FRET assay; assay type: functional, cell-based

SMILES	Activity [1]	inhibition [2]	also measured
O=C(CN(Cc1ccccc1)Cc1ccc2ccccc2c1)N1CCCCC1	44%	0%	
O=C(CN(Cc1ccccc1)Cc1ccc2ccccc2c1)N1CCN(c2ccccc2)CC1	43%	0%	
c1ccc(CN(Cc2ccc3ccccc3c2)c2cccnc2)cc1	59%	0%	
O=C(O)CCCCN(Cc1ccccc1)Cc1ccc2ccccc2c1	44%	0%	
CN1CCN(C(=O)CN(Cc2ccccc2)Cc2ccc3ccccc3c2)CC1	58%	0%	
O=C(CN(Cc1ccccc1)Cc1ccc2ccccc2c1)OCCN1CCOCC1	42%	0%	
CCOC(=O)CCCCN(Cc1ccccc1)Cc1ccc2ccccc2c1	52%	0%	
c1ccc(CN(Cc2ccc3ccccc3c2)c2ccncn2)cc1	61%	34%	
O=C(CN(Cc1ccccc1)Cc1ccc2ccccc2c1)OCCc1ccccc1	46%	0%	
c1ccc(CN(Cc2ccc3ccccc3c2)c2ccccn2)cc1	56%	17%	
CCCCNC(=O)CN(Cc1ccccc1)Cc1ccc2ccccc2c1	54%	0%	
N#CCN(C/C=C/c1ccccc1)Cc1ccccc1	47%	0%	
CCCCCCCCCCCCCCCCOC(=O)CN(Cc1ccccc1)Cc1ccc2ccccc2c1	38%	0%	

The next lines start with results.

Activity [1]	inhibition [2]	SMILES	also measured
35%	0%	O=C(O)CN(Cc1ccccc1)Cc1ccc2ccccc2c1	
68%	0%	N#CCCCN(Cc1ccccc1)Cc1ccc2ccccc2c1	Emax [3]: 120%; Activity [4]: 47%
47%	0%	N#CCN(Cc1ccccc1)Cc1ccc2ccccc2n1	
49%	0%	COc1ccc(CN(CC#N)Cc2ccccc2)cc1	
54%	0%	COc1ccc(CN(CC#N)Cc2ccc3ccccc3c2)cc1	
47%	0%	N#CCN(Cc1ccc(I)cc1)Cc1ccc2ccccc2c1	
45%	0%	N#CCN(Cc1ccccc1)Cc1cccc(Cl)c1	
50%	0%	N#CCN(Cc1ccccc1)Cc1ccc2ccccc2c1	Activity [3]: inactive; Activity [4]: 33%; Activity [5]: 95%; Activity [6]: 50%; Activity [7]: 5%
46%	21%	N#CCN(Cc1ccccc1)Cc1cnc2ccccc2c1	
45%	0%	N#CCN(Cc1ccc(Br)cc1)Cc1ccc2ccccc2c1	
51%	0%	CCOC(=O)CN(Cc1ccccc1)Cc1ccc2ccccc2c1	
43%	0%	N#CCN(Cc1ccc2ccccc2c1)Cc1ccccc1Br	
48%	0%	N#CCN(Cc1ccccc1)Cc1ccc(C(F)(F)F)cc1	
51%	0%	C#CCN(Cc1ccccc1)Cc1ccc2ccccc2c1	
53%	0%	N#CCN(Cc1ccccc1)Cc1ccc(Cl)cc1	
39%	20%	N#CCN(Cc1ccc(CCc2ccccc2)cc1)Cc1ccc2ccccc2c1	
53%	0%	O=C(CN(Cc1ccccc1)Cc1ccc2ccccc2c1)OCCO	
